We go through 14 molecules from ChEMBL document CHEMBL1156665, “Potent inhibition of human phosphodiesterase-5 by icariin derivatives” (J Nat Prod, 2008).

In series [1] the target is T1, cGMP-specific 3',5'-cyclic phosphodiesterase (Homo sapiens, UniProt O76074). In words: Inhibition of human recombinant PDE5A1 expressed in COS7 cells. In kind it is cell-based, COS-7.
The target of series [2] is T2, Cone cGMP-specific 3',5'-cyclic phosphodiesterase subunit alpha' (Homo sapiens, UniProt P51160). In words: Inhibition of human PDE6C at 10 uM. The settings on record: in the assay text read “at 10-fold PDE5A1 IC50” for “at 10 uM”. The method in brief: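 Human PDE6C run under the same conditions as the PDE5A1 assay (Kincaid–Manganiello method, modified), at 0.5 U enzyme per sample. Compounds tested at a single concentration 10-fold above their PDE5A1 IC50. Mean ± SD of at least two experiments in triplicate.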

In series [3] the target is T1, cGMP-specific 3',5'-cyclic phosphodiesterase. The series can be described thus: Inhibition of human recombinant PDE5A1 expressed in COS7 cells at 10 uM. It is filed as cell-based. The settings on record: COS-7. The method in brief: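 Full-length human PDE5A1 cDNA expressed in COS-7 cells as the enzyme source. Activity measured by the Kincaid and Manganiello method with minor modifications. Individual compounds screened at a single 10 µM concentration; plant extracts at 50 µg/mL. Results are mean ± SD of at least two experiments in triplicate.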

Series [4] can be described thus: Inhibition of human platelet cAMP-specific phosphodiesterase. The method in brief: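 Platelets from healthy volunteers' blood, pelleted by centrifugation at 4 °C, resuspended in 10 mM Tris/HCl pH 7.4 and lysed by three freeze–thaw cycles. Lysate (64 µg protein/mL) incubated 5 min at 30 °C with 0.5 µM cAMP plus [3H]-cAMP in 30 mM Tris-HCl pH 7.4, 4 mM MgCl2. Product converted with nucleotidase and separated on DEAE-Sephadex. [3H]-adenosine counted by scintillation. Tested at 1–250 µM, IC50 from sigmoidal fit. Mean ± SD of three experiments in triplicate.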

Series [5] in a line: Cytotoxicity against human fibroblasts at 100 uM after 24 hrs by MTT assay. It is filed as cell-based. The conditions noted are these: fibroblast. The method in brief:
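Human skin fibroblasts exposed 24 h to 0.25–100 µM in DMEM-F12 with 10% heat-inactivated FBS, 1% penicillin, 1% L-glutamine. Medium then replaced with MTT 0.5 mg/mL in PBS, 3 h at 37 °C. Formazan extracted with 2-propanol/DMSO (9:1), 15 min at 37 °C, absorbance read at 560 nm.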

The target in series [6] is T2, Cone cGMP-specific 3',5'-cyclic phosphodiesterase subunit alpha'. In words: Inhibition of human PDE6C.
The species entered for series [7] is Homo sapiens. The series can be described thus: Selectivity ratio of IC50 for human cAMP-PDE to IC50 for human PDE5A1. The method in brief:
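cAMP-PDE IC50 divided by PDE5A1 IC50. cAMP-PDE from human platelet lysate (64 µg protein/mL) with 0.5 µM cAMP/[3H]-cAMP, 5 min at 30 °C, at 1–250 µM. PDE5A1 was recombinant human full-length enzyme expressed in COS-7 cells. IC50s from sigmoidal fits.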

For series [8], the species on record is Homo sapiens. The series can be described thus: Selectivity ratio of IC50 for human PDE6C to IC50 for human PDE5A1. The method in brief: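 PDE6C IC50 divided by PDE5A1 IC50. PDE6C assayed as for PDE5A1 (modified Kincaid–Manganiello method, 0.5 U enzyme/sample). PDE5A1 was full-length human recombinant enzyme expressed in COS-7 cells. IC50s from sigmoidal curve fits. Mean ± SD of at least two experiments in triplicate.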

Active and inactive are the calls of the source. The rule behind the calls is not given here.

T2 sequence (P51160 whole entry): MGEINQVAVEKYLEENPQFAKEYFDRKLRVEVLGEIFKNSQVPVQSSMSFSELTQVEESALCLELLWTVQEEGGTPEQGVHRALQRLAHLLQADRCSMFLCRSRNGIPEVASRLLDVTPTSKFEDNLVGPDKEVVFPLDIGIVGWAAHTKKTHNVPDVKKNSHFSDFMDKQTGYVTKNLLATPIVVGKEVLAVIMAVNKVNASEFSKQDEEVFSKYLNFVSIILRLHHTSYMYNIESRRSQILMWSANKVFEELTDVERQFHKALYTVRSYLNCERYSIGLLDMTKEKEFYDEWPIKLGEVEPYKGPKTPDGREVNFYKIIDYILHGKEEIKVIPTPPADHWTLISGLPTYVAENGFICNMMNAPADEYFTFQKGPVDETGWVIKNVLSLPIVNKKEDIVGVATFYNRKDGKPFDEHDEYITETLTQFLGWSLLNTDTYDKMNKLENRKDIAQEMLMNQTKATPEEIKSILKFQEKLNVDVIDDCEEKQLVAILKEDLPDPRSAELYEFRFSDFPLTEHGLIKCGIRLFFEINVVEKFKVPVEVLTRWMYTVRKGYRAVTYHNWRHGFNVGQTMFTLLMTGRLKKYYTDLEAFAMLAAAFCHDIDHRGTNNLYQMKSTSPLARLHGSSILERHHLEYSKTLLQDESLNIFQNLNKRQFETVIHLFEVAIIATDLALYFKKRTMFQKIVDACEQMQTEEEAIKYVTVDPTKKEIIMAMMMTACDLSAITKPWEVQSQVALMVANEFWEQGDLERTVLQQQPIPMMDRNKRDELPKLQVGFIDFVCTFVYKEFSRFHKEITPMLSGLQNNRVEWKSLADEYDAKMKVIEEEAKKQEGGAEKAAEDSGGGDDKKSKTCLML

`COc1ccc(-c2oc3c(CC=C(C)C)c(O)cc(O)c3c(=O)c2O)cc1` [ICARITIN]: the half-maximal inhibitory concentration (IC50) in series [1] is 2.2 µM. In series [2], the outcome was inactive.
For the molecule `CC(C)=CCc1c(O)cc(O)c2c(=O)cc(-c3ccc(O)cc3)oc12`, the IC50 in series [1] was determined as 1.29 µM.
As for `CC(C)=CCc1c(O)cc(O)c2c(=O)c(O)c(-c3ccc(O)c(O)c3)oc12`, the IC50 in series [1] came to 0.7 µM.
Still for that read-out and setting: as for `COc1ccc(-c2oc3c(CC=C(C)C)c(O)cc(O)c3c(=O)c2O[C@@H]2O[C@@H](C)[C@H](O)[C@@H](O)[C@H]2O)cc1` [ICARISIDE II], the figure is 0.16 µM.
`O=c1cc(-c2ccc(O)cc2)oc2cc(O)cc(O)c12`: in series [3], the inhibition came to 12%.
Same read-out and setting: then `O=C1C[C@@H](c2ccc(O)cc2)Oc2cc(O)cc(O)c21`, with 6%.
Turning to `CCCc1nn(C)c2c(=O)[nH]c(-c3cc(S(=O)(=O)N4CCN(C)CC4)ccc3OCC)nc12`, in series [4], half-maximal inhibition (IC50) was put at 27.5 µM.
With `COc1ccc(-c2oc3c4c(cc(O)c3c(=O)c2O)OC(C)(C)CC4)cc1`, in series [1], the half-maximal inhibitory concentration (IC50) amounted to 45.5 µM. Moreover, the result in series [2] was inactive.
Take `COc1ccc(-c2oc3c(CC=C(C)C)c(O)cc(O)c3c(=O)c2O[C@@H]2O[C@H](C)[C@@H](O)[C@H](O)[C@@H]2O)cc1`: the outcome in series [2] was inactive.
Turning to `CC(C)=CCc1c(O)cc(O)c2c1OC(c1ccc(O)cc1)CC2=O` (centres undefined) [SOPHORAFLAVANONE B], in series [1], the IC50 is 16.2 µM.
`COc1ccc(-c2oc3c(CC=C(C)C)c(O[C@@H]4O[C@H](CO)[C@@H](O)[C@H](O)[C@H]4O)cc(O)c3c(=O)c2O[C@@H]2O[C@@H](C)[C@H](O)[C@@H](O)[C@H]2O)cc1` [ICARIIN]: the half-inhibitory concentration (IC50) in series [1] was 5.9 µM. This molecule showed an inhibition in series [2] of 45%.
Consider `COc1ccc(-c2oc3c(CC=C(C)C)c(OCCO)cc(O)c3c(=O)c2O[C@@H]2O[C@H](C)[C@@H](O)[C@H](O)[C@@H]2O)cc1`, for which, in series [1], the concentration for half-maximal inhibition (IC50) amounted to 0.36 µM. Moreover, the inhibition in series [2] turned out to be 86%.
For the molecule `O=c1c(O)c(-c2ccc(O)c(O)c2)oc2cc(O)cc(O)c12`, the inhibition in series [3] is 23%.
On to `COc1ccc(-c2oc3c(CC=C(C)C)c(OCCO)cc(O)c3c(=O)c2OCCO)cc1`, for which the Activity result in series [5] is “Non-toxic”. Moreover, the half-inhibitory concentration (IC50) in series [6] was 30.9 µM; in series [1], 0.074 µM; in series [4], 96.3 µM. Further, the Ratio IC50 in series [7] is 1300; in series [8], 418. For the same molecule, the outcome in series [2] was inactive.
